Data published in ChEMBL document CHEMBL5661979, “Pharmacological inhibition of BMK1 suppresses tumor growth through promyelocytic leukemia protein” (Cancer Cell, 2010).
pIC50, pKd: −log10 of the molar value.

Assays:
[1] = Inhibition of MST4/YSK1 in human HeLa cells lysate pre incubated for 15 mins followed by ADP acyl phosphate probe addition and measured after 10 mins by LC-MS/MS analysis; type: subcellular
[2] = biological target: T1, Interleukin-1 receptor-associated kinase 4 (Homo sapiens) (UniProt Q9NWZ3); assay: Inhibition of IRAK4 in human HeLa cells lysate at 50 uM pre incubated for 15 mins followed by ATP acyl phosphate probe addition and measured after 10 mins by LC-MS/MS analysis relative to control; type: subcellular; details: time 25.0 min
T1 sequence (whole entry): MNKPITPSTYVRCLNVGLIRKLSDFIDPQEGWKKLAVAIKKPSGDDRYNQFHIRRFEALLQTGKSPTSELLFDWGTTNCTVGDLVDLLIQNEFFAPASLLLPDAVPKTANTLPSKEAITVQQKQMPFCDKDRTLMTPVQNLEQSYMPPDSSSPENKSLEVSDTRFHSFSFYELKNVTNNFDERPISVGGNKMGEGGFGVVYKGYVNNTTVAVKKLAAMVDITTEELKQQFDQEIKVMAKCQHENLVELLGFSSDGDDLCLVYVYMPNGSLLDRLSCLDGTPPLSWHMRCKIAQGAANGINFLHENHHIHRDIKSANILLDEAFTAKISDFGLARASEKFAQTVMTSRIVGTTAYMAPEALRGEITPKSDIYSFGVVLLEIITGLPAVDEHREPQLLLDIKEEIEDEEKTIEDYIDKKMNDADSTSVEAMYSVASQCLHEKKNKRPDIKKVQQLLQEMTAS

[3] = biological target: Dual specificity mitogen-activated protein kinase kinase 5 (Homo sapiens, UniProt Q13163); assay: Inhibition of MAP2K5 in human HeLa cells lysate pre incubated for 15 mins followed by ADP acyl phosphate probe addition and measured after 10 mins by LC-MS/MS analysis; type: subcellular
[4] = biological target: T2, Cyclin-dependent kinase 2 (Homo sapiens, UniProt P24941); assay: Inhibition of CDK2 in human HeLa cells lysate at 2 uM pre incubated for 15 mins followed by ATP acyl phosphate probe addition and measured after 10 mins by LC-MS/MS analysis relative to control; type: subcellular; details: time 25.0 min
Method in brief: (§1)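 KiNativ profiling in HeLa lysate (5 mg/mL total protein). Lysate incubated 15 min with inhibitor at 50, 10, 2, 0.8 or 0 μM. ATP or ADP acylphosphate probe then added (5 μM final) and reacted 10 min. Reaction stopped with urea and analysed by targeted MS, using up to four fragment ions per kinase peptide-probe conjugate. % inhibition taken against untreated lysate. Run in duplicate.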

[5] = biological target: Non-receptor tyrosine-protein kinase TNK1 (Homo sapiens, UniProt Q13470); assay: Binding affinity to TNK1 (unknown origin) assessed as dissociation constant by ATP-competition binding assay
[6] = biological target: Dual specificity mitogen-activated protein kinase kinase 4 (Homo sapiens, UniProt P45985); assay: Inhibition of MAP2K4 in human HeLa cells lysate pre incubated for 15 mins followed by ATP acyl phosphate probe addition and measured after 10 mins by LC-MS/MS analysis; type: subcellular
IKK epsilon/TBK1 = IKK epsilon/TBK1 (Homo sapiens, UniProt Q14164+Q9UHD2); assay: Inhibition of IKKE/TBK1 in human HeLa cells lysate pre incubated for 15 mins followed by ADP acyl phosphate probe addition and measured after 10 mins by LC-MS/MS analysis; type: subcellular
[7] = biological target: T2, Cyclin-dependent kinase 2; assay: Inhibition of CDK2 K1 site in human HeLa cells lysate at 2 uM pre incubated for 15 mins followed by ATP acyl phosphate probe addition and measured after 10 mins by LC-MS/MS analysis relative to control; type: subcellular; details: time 25.0 min; method in brief: as §1
[8] = biological target: T3, Serine/threonine-protein kinase 3 (Homo sapiens) (UniProt Q13188); assay: Inhibition of MST2 in human HeLa cells lysate at 10 uM pre incubated for 15 mins followed by ADP acyl phosphate probe addition and measured after 10 mins by LC-MS/MS analysis relative to control; type: subcellular; details: time 25.0 min
T3 sequence (whole entry): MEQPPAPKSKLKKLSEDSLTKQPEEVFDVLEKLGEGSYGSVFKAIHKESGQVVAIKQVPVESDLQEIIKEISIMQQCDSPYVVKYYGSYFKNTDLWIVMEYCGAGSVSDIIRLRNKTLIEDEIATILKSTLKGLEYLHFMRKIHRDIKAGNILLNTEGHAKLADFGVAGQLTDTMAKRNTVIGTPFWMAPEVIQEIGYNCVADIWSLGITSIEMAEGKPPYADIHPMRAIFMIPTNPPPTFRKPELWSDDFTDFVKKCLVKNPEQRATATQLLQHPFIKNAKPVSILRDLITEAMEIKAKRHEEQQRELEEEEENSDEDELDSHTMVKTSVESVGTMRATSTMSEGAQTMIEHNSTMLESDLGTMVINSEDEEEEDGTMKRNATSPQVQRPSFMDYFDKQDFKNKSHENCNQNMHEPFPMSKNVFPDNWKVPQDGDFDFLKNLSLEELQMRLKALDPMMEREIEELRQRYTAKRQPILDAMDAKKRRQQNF

[9] = biological target: T1, Interleukin-1 receptor-associated kinase 4 (Homo sapiens); assay: Inhibition of IRAK4 in human HeLa cells lysate at 10 uM pre incubated for 15 mins followed by ATP acyl phosphate probe addition and measured after 10 mins by LC-MS/MS analysis relative to control; type: subcellular; details: time 25.0 min
[10] = biological target: Tyrosine-protein kinase Fer (Homo sapiens, UniProt P16591); assay: Inhibition of FER in human HeLa cells lysate pre incubated for 15 mins followed by ATP acyl phosphate probe addition and measured after 10 mins by LC-MS/MS analysis; type: subcellular
[11] = biological target: Dual specificity mitogen-activated protein kinase kinase 6 (Homo sapiens, UniProt P52564); assay: Inhibition of MAP2K6 in human HeLa cells lysate pre incubated for 15 mins followed by ATP acyl phosphate probe addition and measured after 10 mins by LC-MS/MS analysis; type: subcellular
[12] = biological target: Ribosomal protein S6 kinase alpha-3 (Homo sapiens, UniProt P51812); assay: Inhibition of RSK2 domain 1 in human HeLa cells lysate at 2 uM pre incubated for 15 mins followed by ADP acyl phosphate probe addition and measured after 10 mins by LC-MS/MS analysis relative to control; type: subcellular; details: time 25.0 min
[13] = biological target: T4, Dual specificity mitogen-activated protein kinase kinase 4 (Homo sapiens) (UniProt P45985); assay: Inhibition of MAP2K4 in human HeLa cells lysate at 10 uM pre incubated for 15 mins followed by ATP acyl phosphate probe addition and measured after 10 mins by LC-MS/MS analysis relative to control; type: subcellular; details: time 25.0 min
T4 sequence (whole entry): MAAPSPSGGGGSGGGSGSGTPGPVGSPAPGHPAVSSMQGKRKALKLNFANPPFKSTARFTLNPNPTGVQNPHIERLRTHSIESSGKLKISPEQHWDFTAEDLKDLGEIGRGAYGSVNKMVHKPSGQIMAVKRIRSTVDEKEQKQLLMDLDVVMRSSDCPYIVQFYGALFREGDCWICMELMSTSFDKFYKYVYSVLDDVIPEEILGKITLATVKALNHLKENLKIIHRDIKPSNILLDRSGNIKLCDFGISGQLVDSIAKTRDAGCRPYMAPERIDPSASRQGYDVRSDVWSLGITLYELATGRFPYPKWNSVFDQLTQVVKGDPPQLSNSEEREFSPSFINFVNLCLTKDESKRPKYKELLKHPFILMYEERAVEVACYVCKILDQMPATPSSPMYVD

Sequence of Dual specificity mitogen-activated protein kinase kinase 5 (Q13163 whole entry): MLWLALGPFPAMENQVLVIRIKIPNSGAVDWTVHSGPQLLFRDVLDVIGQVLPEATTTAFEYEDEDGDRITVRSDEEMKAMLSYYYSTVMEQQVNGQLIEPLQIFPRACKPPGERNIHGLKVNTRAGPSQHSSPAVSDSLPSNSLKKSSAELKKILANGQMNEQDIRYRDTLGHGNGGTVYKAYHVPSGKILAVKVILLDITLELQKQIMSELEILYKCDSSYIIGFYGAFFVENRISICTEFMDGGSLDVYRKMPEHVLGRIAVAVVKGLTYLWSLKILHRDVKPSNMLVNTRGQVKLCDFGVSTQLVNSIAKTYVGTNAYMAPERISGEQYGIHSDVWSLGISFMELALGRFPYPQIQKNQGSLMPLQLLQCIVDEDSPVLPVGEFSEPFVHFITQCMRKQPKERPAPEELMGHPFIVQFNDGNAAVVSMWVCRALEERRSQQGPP
Sequence of IKK epsilon/TBK1 (Q14164 whole entry): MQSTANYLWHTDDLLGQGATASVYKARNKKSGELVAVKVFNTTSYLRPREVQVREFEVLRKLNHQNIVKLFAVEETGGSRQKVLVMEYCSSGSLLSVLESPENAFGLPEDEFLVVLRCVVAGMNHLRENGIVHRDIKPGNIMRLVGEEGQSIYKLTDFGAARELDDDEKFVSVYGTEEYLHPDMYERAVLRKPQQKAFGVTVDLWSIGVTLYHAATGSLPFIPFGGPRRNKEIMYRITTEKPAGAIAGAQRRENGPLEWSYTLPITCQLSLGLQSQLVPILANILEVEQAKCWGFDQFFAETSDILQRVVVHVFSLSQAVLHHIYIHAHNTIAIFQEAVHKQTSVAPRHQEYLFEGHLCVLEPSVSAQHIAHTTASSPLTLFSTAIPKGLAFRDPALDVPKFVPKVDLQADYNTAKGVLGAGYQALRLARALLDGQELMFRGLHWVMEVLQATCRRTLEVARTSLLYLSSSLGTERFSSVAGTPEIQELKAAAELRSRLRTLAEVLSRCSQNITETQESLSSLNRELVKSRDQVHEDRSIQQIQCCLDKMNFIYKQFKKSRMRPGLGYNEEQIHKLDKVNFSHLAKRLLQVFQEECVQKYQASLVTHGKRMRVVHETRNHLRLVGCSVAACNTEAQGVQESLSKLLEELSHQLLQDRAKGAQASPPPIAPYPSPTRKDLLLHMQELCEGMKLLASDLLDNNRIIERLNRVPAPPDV
Sequence of IKK epsilon/TBK1 (Q9UHD2 whole entry): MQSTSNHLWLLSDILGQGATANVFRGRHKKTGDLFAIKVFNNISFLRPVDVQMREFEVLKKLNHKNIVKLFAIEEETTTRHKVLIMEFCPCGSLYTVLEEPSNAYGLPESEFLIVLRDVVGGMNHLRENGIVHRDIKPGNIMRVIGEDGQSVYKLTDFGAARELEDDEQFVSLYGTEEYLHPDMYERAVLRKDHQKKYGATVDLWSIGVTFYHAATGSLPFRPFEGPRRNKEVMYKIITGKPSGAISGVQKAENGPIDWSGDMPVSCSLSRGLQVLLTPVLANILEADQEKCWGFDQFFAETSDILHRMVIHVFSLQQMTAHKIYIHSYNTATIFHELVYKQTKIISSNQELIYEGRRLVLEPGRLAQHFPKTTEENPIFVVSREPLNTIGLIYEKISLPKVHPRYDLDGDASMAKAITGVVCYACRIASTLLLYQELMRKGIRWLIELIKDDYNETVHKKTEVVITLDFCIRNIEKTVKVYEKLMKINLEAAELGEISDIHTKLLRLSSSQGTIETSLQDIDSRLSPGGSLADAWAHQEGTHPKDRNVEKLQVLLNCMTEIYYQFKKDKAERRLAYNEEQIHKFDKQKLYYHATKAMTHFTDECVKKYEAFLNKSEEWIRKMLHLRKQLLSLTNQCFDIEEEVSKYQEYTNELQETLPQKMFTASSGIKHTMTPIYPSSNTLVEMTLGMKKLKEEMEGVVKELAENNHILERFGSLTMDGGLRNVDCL
Sequence of Ribosomal protein S6 kinase alpha-3 (P51812 whole entry, the tested form may be a part): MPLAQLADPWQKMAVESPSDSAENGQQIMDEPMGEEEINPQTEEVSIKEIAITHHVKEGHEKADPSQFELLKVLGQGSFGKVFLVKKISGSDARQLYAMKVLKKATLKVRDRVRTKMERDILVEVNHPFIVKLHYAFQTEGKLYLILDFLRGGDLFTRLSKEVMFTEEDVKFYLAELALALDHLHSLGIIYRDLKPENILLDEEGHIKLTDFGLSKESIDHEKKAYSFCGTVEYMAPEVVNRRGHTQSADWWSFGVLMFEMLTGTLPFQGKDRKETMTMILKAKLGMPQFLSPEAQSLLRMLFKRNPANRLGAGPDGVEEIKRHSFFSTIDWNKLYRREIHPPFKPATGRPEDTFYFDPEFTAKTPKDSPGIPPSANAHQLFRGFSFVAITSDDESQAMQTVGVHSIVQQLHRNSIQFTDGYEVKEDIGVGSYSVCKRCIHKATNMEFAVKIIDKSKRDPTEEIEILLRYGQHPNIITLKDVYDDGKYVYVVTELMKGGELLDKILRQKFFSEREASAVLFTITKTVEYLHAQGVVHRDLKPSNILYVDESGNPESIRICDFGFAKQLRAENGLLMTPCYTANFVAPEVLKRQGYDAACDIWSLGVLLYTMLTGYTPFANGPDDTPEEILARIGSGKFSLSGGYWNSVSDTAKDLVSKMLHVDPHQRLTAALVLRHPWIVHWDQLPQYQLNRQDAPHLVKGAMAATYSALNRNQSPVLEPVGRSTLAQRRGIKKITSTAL
Sequence of Tyrosine-protein kinase Fer (P16591 whole entry): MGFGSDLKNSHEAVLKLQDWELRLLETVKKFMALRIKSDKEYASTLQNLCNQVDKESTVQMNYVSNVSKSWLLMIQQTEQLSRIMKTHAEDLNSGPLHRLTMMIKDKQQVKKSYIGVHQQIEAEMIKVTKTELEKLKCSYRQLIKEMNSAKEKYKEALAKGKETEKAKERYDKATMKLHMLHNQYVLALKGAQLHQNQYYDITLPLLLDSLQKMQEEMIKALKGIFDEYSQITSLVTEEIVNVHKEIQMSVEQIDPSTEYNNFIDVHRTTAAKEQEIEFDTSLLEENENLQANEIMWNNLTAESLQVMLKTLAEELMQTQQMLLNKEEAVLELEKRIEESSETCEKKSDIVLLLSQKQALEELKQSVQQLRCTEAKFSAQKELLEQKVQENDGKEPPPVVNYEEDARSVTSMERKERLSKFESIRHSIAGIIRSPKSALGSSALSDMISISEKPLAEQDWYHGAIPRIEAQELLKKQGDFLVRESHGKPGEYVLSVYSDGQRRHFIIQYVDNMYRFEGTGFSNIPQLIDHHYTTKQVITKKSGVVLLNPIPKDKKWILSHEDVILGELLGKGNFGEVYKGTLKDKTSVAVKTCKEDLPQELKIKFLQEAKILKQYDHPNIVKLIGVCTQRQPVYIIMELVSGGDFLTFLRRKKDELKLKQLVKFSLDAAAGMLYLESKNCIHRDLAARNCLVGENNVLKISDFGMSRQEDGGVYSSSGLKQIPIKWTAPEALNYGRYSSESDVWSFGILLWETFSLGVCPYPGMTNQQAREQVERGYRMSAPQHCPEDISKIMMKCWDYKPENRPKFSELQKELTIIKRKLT
Sequence of Non-receptor tyrosine-protein kinase TNK1 (Q13470 whole entry): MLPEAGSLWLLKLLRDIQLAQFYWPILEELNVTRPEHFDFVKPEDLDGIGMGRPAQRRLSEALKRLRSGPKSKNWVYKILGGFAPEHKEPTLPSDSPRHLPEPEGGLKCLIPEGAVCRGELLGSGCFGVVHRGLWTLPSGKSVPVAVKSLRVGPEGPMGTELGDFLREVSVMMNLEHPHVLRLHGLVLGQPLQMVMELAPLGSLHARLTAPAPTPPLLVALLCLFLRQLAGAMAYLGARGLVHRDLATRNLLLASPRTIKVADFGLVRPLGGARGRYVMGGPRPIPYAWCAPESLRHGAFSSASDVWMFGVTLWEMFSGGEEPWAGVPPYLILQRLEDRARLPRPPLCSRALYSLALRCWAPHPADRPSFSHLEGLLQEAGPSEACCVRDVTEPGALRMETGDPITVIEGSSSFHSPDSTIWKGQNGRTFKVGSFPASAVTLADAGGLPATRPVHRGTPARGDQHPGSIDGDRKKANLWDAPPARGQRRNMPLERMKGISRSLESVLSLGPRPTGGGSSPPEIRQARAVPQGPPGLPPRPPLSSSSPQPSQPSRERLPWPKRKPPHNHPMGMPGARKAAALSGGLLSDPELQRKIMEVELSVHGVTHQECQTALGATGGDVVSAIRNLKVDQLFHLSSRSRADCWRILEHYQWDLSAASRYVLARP
Sequence of Dual specificity mitogen-activated protein kinase kinase 6 (P52564 whole entry, the tested form may be a part): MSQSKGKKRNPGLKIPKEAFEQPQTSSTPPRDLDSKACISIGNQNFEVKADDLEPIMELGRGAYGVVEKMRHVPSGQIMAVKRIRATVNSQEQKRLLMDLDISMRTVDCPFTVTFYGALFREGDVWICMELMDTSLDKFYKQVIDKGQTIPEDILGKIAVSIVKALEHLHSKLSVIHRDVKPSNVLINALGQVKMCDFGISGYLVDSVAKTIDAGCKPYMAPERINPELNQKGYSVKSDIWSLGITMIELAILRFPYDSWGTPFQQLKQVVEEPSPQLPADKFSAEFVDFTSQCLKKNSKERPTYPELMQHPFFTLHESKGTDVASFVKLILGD

In the case of `CCOc1cc(N2CCC(O)CC2)ccc1Nc1ncc2c(n1)N(C)c1ccccc1C(=O)N2C`, the pIC50 [1] was less than 4.30, the inhibition [2] was 15.6% and the pIC50 [3] was less than 4.30. For the same compound, the inhibition [4] was 2%, the pKd [5] was 6.05 and the pIC50 [6] was less than 4.30. The pIC50 (IKK epsilon/TBK1) was less than 4.30, the inhibition [7] was -2.9% and the inhibition [8] was 23.5%. It also gave an inhibition [9] of 10.5%, a pIC50 [10] of less than 4.30 and a pIC50 [11] of less than 4.30. The inhibition [12] was 4.9% and the inhibition [13] was 3.9%.
